# Test results taken from ChEMBL document CHEMBL3351780, “Novel hybrids of metronidazole and quinolones: synthesis, bioactive evaluation, cytotoxicity, preliminary antimicrobial mechanism and effect of metal ions on their transportation by human serum albumin” (Eur J Med Chem, 2014).
# Experiments:
# [1] = Antibacterial activity against Eberthella typhosa by two-fold serial dilution method; assay type: functional
# Outline: (§1)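 MIC read as the lowest concentration giving complete growth inhibition. Two-fold serial dilutions were made in 96-well plates following NCCLS, giving a series down to 0.5 µg/mL (…32, 16, 8, 4, 2, 1, 0.5). Plates were inoculated and incubated at 37 °C for 24 h. A DMSO-with-inoculum control without drug was included. Growth was monitored visually and spectrophotometrically, in triplicate.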
# Pichia norvegensis = experiment: Antifungal activity against Candida mycoderma after 24 hrs by microbroth dilution method; assay type: functional
# Aspergillus flavus = experiment: Antifungal activity against Aspergillus flavus ATCC 96918 after 24 hrs by microbroth dilution method
# Bacillus spizizenii = experiment: Antibacterial activity against Bacillus subtilis ATCC 6633 by two-fold serial dilution method; assay type: functional
# Outline: (§2)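 Standard two-fold serial dilution in 96-well microtest plates following NCCLS. Top dilutions printed as 32, 16, 8, 4, 2, 1, 0.5 ug/mL. Wells inoculated and held at 37 °C for 24 h. Growth judged visually and by spectrophotometer, in triplicate. MIC is the lowest concentration giving complete growth inhibition.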
# Cyberlindnera jadinii = experiment: Antifungal activity against Candida utilis after 24 hrs by microbroth dilution method; assay type: functional; details: Williopsis jadinii
# Outline: (§3)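 Spore suspension prepared in sterile distilled water from one-day-old cultures on Sabouraud agar, final 1-5 x 10^3 spores/mL. Compounds were serially diluted in RPMI 1640 to give eleven dilutions. Incubation at 35 °C for 24 h. Growth read visually and spectrophotometrically, in triplicate. MIC is the lowest concentration with complete inhibition.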
# Staphylococcus aureus [2] = experiment: Antibacterial activity against Staphylococcus aureus ATCC 25923 by two-fold serial dilution method; assay type: functional; outline: as §2
# [3] = Aqueous solubility of the compound by UV-spectrophotometry; assay type: physicochemical
# Candida albicans = experiment: Antifungal activity against Candida albicans ATCC 76615 after 24 hrs by microbroth dilution method; assay type: functional; details: ATCC 76615, 24 h; outline: as §3
# Escherichia coli = experiment: Antibacterial activity against Escherichia coli DH52 by two-fold serial dilution method; assay type: functional; outline: as §2
# Streptococcus pneumoniae = experiment: Antibacterial activity against Streptococcus pneumoniae by two-fold serial dilution method; assay type: functional; outline: as §2
# Shigella dysenteriae = experiment: Antibacterial activity against Shigella dysenteriae by two-fold serial dilution method; assay type: functional; outline: as §1
# [4] = Octanol-water partition co-efficient, log P of the compound by shake flask method; assay type: physicochemical
# Saccharomyces cerevisiae = experiment: Antifungal activity against Saccharomyces cerevisiae after 24 hrs by microbroth dilution method; assay type: functional; outline: as §3
# Micrococcus luteus = experiment: Antibacterial activity against Micrococcus luteus by two-fold serial dilution method; assay type: functional; outline: as §2
# Pseudomonas aeruginosa = experiment: Antibacterial activity against Pseudomonas aeruginosa by two-fold serial dilution method; assay type: functional; outline: as §2
# Staphylococcus aureus [5] = experiment: Antibacterial activity against methicillin-resistant Staphylococcus aureus N315 by two-fold serial dilution method; assay type: functional; outline: as §1
# [6] = Dissociation constant, pKa of the compound by UV-spectroscopy; assay type: physicochemical
# Outline: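 DMSO stock at 4.0 × 10^-3 mol/L added to 2 mL of buffer, then shaken 10 min at room temperature. Buffers were acetate (pH 4.0–5.0), MES (5.5–6.5), HEPES (7.0–8.0) and CHES (8.5–9.4), each from 500 mM stocks. Scans ran 210–400 nm and were normalized. Absolute differences from the acid spectrum were summed at 244 and 308 nm, plotted against pH and fitted to obtain pKa.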
# [7] = Cytotoxicity against human A549 cells assessed as cell viability at 256 ug/ml after 24 hrs by CCK-8 assay; assay type: cell-based; details: read-out: Activity
# Outline: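 A549 cells were plated and allowed to attach for 24 h, then medium with the compound was added. The compound came from DMSO stocks diluted in medium to 8, 16, 32, 64, 128 and 256 µg/mL. Cells were kept at 37 °C in 5% CO2. Viability was read by CCK-8 absorbance at 450 nm against a drug-free control, three replicates.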
SMILES,MIC [1],MIC (Pichia norvegensis),MIC (Aspergillus flavus),MIC (Bacillus spizizenii),MIC (Cyberlindnera jadinii),MIC (Staphylococcus aureus [2]),solubility [3],MIC (Candida albicans),MIC (Escherichia coli),MIC (Streptococcus pneumoniae),MIC (Shigella dysenteriae),logP [4],MIC (Saccharomyces cerevisiae),MIC (Micrococcus luteus),MIC (Pseudomonas aeruginosa),MIC (Staphylococcus aureus [5]),pKa [6],"viability at 24 h, 256 ug/ml [7]"
CCOC(=O)c1cn(CC2CO2)c2c(F)cccc2c1=O (racemic),2 µg/mL,64 µg/mL,512 µg/mL,32 µg/mL,512 µg/mL,–,–,–,–,–,–,–,–,–,–,–,–,–
Cc1ncc([N+](=O)[O-])n1CC(O)Cn1cc(C(=O)O)c(=O)c2cccc(F)c21 (stereo not drawn),4 µg/mL,512 µg/mL,–,16 µg/mL,256 µg/mL,8 µg/mL,390 µg/mL,256 µg/mL,4 µg/mL,32 µg/mL,8 µg/mL,-0.13,64 µg/mL,4 µg/mL,2 µg/mL,4 µg/mL,5.12,–
COc1ccc2c(c1)c(=O)c(C(=O)O)cn2CC(O)Cn1c([N+](=O)[O-])cnc1C (stereo not drawn),8 µg/mL,512 µg/mL,–,32 µg/mL,128 µg/mL,32 µg/mL,400 µg/mL,128 µg/mL,64 µg/mL,64 µg/mL,32 µg/mL,-0.24,256 µg/mL,512 µg/mL,512 µg/mL,8 µg/mL,5.72,–
Cc1ccc2c(c1)c(=O)c(C(=O)O)cn2CC(O)Cn1cnc([N+](=O)[O-])c1 (stereo not drawn),4 µg/mL,64 µg/mL,–,1 µg/mL,256 µg/mL,0.5 µg/mL,–,16 µg/mL,16 µg/mL,32 µg/mL,4 µg/mL,–,4 µg/mL,8 µg/mL,1 µg/mL,8 µg/mL,–,> 83%
Cc1ccc2c(c1)c(=O)c(C(=O)O)cn2CC(O)Cn1c([N+](=O)[O-])cnc1C (stereo not drawn),8 µg/mL,256 µg/mL,–,8 µg/mL,512 µg/mL,8 µg/mL,390 µg/mL,16 µg/mL,1 µg/mL,4 µg/mL,8 µg/mL,-0.03,2 µg/mL,1 µg/mL,2 µg/mL,4 µg/mL,6.43,> 83%
